Experimental data from ChEMBL document CHEMBL1152456, “A MurF inhibitor that disrupts cell wall biosynthesis in Escherichia coli” (Antimicrob Agents Chemother, 2007).
In brackets after ≈: the same amount, converted by molar mass. Activity calls are given as the source filed them. The calls are words filed in the database; no cut-off is given here. Positions of bridges follow the written chain, without caps; N, C: chain ends. Non-standard residues stand in square brackets, D forms with d. Residues, ends and D or L forms follow the SMILES beside them. Dab = NCC[C@H](N)C(=O)O

Tests used:
Escherichia coli [1] = experiment: Binding affinity to Escherichia coli MurF assessed as increase in enzyme melting temperature by thermofluor analysis in presence of ATP
Summary of the method: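 ThermoFluor thermal shift binding assay on E. coli MurF run in the presence of ATP; read-out is the change in Tm.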

[2] = Binding affinity to Escherichia coli MurF by HTS assay in absence of ATP
Escherichia coli [3] = experiment: Antibacterial activity against LPS-deffective Escherichia coli OC2530 by CLSI broth microdilution method; assay type: functional
Summary of the method: (§1)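 MICs by CLSI broth microdilution in cation-adjusted Mueller-Hinton broth. Strains came from ATCC or an in-house collection; NovaBlue was purchased.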

Staphylococcus aureus [4] = experiment: Antibacterial activity against Staphylococcus aureus ATCC 29213 by CLSI broth microdilution method; assay type: functional; summary of the method: as §1
[5] = Inhibition of Escherichia coli MurF assessed as appearance of UDP-MurNAc-pentapeptide product by HPLC
Summary of the method: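 HPLC assay of E. coli MurF. Enzyme at 4 nM final in 100 mM Tris-Cl pH 8.5, 5 mM ATP, 300 mM NaCl, preincubated 10 min at room temperature with compound or DMSO. D-Ala-D-Ala and a completed Mpl reaction supplying UDP-MurNAc-tripeptide were then added. Reaction ran 15 min at 37°C and was stopped with trifluoroacetic acid. Pentapeptide and tripeptide peaks were quantified by HPLC to give IC50.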

[6] = Binding affinity to Escherichia coli MurF by HTS assay in presence of ATP
Escherichia coli [7] = experiment: Bactericidal activity against LPS-deffective Escherichia coli OC2530 assessed as log reduction in CFU at 2 times MIC after 3 hrs relative to control; assay type: functional
Summary of the method: (§2)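 Killing. OC2530 at mid-log treated with 2x MIC compound. Aliquots taken from replicate Bioscreen wells at set times, serially diluted in PBS, spiral-plated and colonies counted. Mean ± SD of two independent experiments.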

Enterococcus faecium = experiment: Antibacterial activity against Enterococcus faecium OC3312 by CLSI broth microdilution method; assay type: functional; summary of the method: as §1
Staphylococcus aureus [8] = experiment: Antibacterial activity against methicillin-resistant Staphylococcus aureus OC2878 by CLSI broth microdilution method; assay type: functional
Summary of the method: (§3)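 Broth microdilution MIC following CLSI method, in cation-adjusted Mueller-Hinton broth; strains from ATCC or the company strain collection.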

Escherichia coli [9] = experiment: Antibacterial activity against Escherichia coli OC9040 by CLSI broth microdilution method; assay type: functional; summary of the method: as §1
Escherichia coli [10] = experiment: Bactericidal activity against LPS-deffective Escherichia coli OC2530 assessed as log reduction in CFU at 2 times MIC after 30 mins relative to control; assay type: functional; summary of the method: as §2
Escherichia coli [11] = experiment: Antibacterial activity against Escherichia coli NovaBlue by CLSI broth microdilution method in presence of permeabilizer polymyxin B nonapeptide; assay type: functional; summary of the method: as §1
Escherichia coli [12] = experiment: Antibacterial activity against mid-log culture of LPS-deffective Escherichia coli OC2530 assessed as cell lysis at 2 times MIC by optical density study; assay type: functional, organism-based
Summary of the method: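 Growth curve. E. coli OC2530 grown with aeration to mid-log (A600 0.3), compound added at 2x MIC final. Samples transferred at once to replicate Bioscreen wells, 37°C with continuous shaking, A580 read every 15 min; 10 wells per culture.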

Pseudomonas aeruginosa = experiment: Antibacterial activity against Pseudomonas aeruginosa ATCC 27853 by CLSI broth microdilution method; assay type: functional; summary of the method: as §1
Staphylococcus aureus [13] = experiment: Antibacterial activity against methicillin-resistant Staphylococcus aureus COL OC3726 by CLSI broth microdilution method; assay type: functional; summary of the method: as §3
Escherichia coli [14] = experiment: Antibacterial activity against Escherichia coli ATCC 25922 by CLSI broth microdilution method; assay type: functional; summary of the method: as §1
Escherichia coli [15] = experiment: Effect on muropeptide composition in LPS-deffective Escherichia coli OC2530 assessed as increase in UDP-MurNAc-tripeptide level at 2 times MIC after 30 mins relative to control; assay type: functional
Summary of the method: (§4)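 UDP-precursor pools. 125 ml OC2530 cultures at A600 0.3 treated with 2x MIC compound or DMSO for 30 min. Cells chilled, washed in cold 0.9% NaCl and lysed in cold 5% trichloroacetic acid 30 min on ice. Supernatants ether-extracted six times. UDP-MurNAc-tripeptide and -pentapeptide purified and quantitated. One representative of two independent experiments.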

Staphylococcus aureus [16] = experiment: Antibacterial activity against Staphylococcus aureus OC4172 by CLSI broth microdilution method; assay type: functional; summary of the method: as §1
Escherichia coli [17] = experiment: Antibacterial activity against LPS-deffective Escherichia coli OC2530 by CLSI broth microdilution method in presence of permeabilizer polymyxin B nonapeptide; assay type: functional
Escherichia coli [18] = experiment: Antibacterial activity against LPS-deffective Escherichia coli OC2530 assessed as cell lysis at 2 times MIC by colony forming assay; assay type: functional, organism-based
Escherichia coli [19] = experiment: Antibacterial activity against Escherichia coli NovaBlue by CLSI broth microdilution method; assay type: functional; summary of the method: as §1
Escherichia coli [20] = experiment: Effect on muropeptide composition in LPS-deffective Escherichia coli OC2530 assessed as decrease in UDP-MurNAc-pentapeptide level at 2 times MIC after 30 mins relative to control; assay type: functional; parameters: scale not given: the % may be the effect or the level left; summary of the method: as §4
Escherichia coli [21] = experiment: Antibacterial activity against Escherichia coli ATCC 25922 by CLSI broth microdilution method in presence of permeabilizer polymyxin B nonapeptide; assay type: functional; summary of the method: as §1
Enterococcus faecalis = experiment: Antibacterial activity against Enterococcus faecalis ATCC 29212 by CLSI broth microdilution method; assay type: functional; summary of the method: as §1
Escherichia coli [22] = experiment: Antibacterial activity against Escherichia coli OC2605 by CLSI broth microdilution method; assay type: functional; summary of the method: as §3
Escherichia coli [23] = experiment: Inhibition of Escherichia coli OC2530 MurF assessed as ratio of UDP-MurNAc-tripeptide/UDP-MurNAc-pentapeptide level at 2 times MIC after 30 mins by HPLC; summary of the method: as §4
Escherichia coli [24] = experiment: Ratio of Kd for Escherichia coli MurF in absence of ATP to Kd for Escherichia coli MurF in presence of ATP

Compound	ΔTm (Escherichia coli [1]) [°C]	Kd [2] [µM]	MIC (Escherichia coli [3]) [µg/mL]	MIC (Staphylococcus aureus [4]) [µg/mL]	IC50 [5] [µM]	Kd [6] [µM]	also measured
COc1cccc(C(=O)NC(c2ccc3c(c2)OCO3)c2cc(Cl)c3cccnc3c2O)c1 (stereo unspecified)	1.59	3.3	> 32	> 32	0.75	4.5	
O=C(NC(c1ccccc1F)c1ccc2cccnc2c1O)c1ccccc1 (stereo unspecified)	3.35	20	16 (≈ 43 µM)	32 (≈ 85.9 µM)	0.8	20	
COc1ccc(C(=O)NC(c2ccc(OC)c(OC)c2)c2cc(Cl)c3cccnc3c2O)cc1 (stereo unspecified)	0.74		> 64	> 64	25		
O=C(Nc1ccc(F)cc1)OC(CCN1CCC(O)(c2ccc(Cl)cc2)CC1)c1ccccc1 (stereo unspecified)			8 (≈ 16.6 µM)	16 (≈ 33.1 µM)	26		Activity (Escherichia coli [7]): 5; MIC (Enterococcus faecium): 16 µg/mL (≈ 33.1 µM); MIC (Staphylococcus aureus [8]): 16 µg/mL (≈ 33.1 µM); MIC (Escherichia coli [9]): > 32 µg/mL; Activity (Escherichia coli [10]): 1; MIC (Escherichia coli [11]): 16 µg/mL; Activity (Escherichia coli [12]): Active; MIC (Pseudomonas aeruginosa): > 32 µg/mL; MIC (Staphylococcus aureus [13]): 16 µg/mL (≈ 33.1 µM); MIC (Escherichia coli [14]): > 32 µg/mL; fold change (FC) (Escherichia coli [15]): 15; MIC (Staphylococcus aureus [16]): 8 µg/mL (≈ 16.6 µM); MIC (Escherichia coli [17]): 4 µg/mL; Activity (Escherichia coli [18]): Active; MIC (Escherichia coli [19]): > 64 µg/mL; Activity (Escherichia coli [20]): 50%; MIC (Escherichia coli [21]): 16 µg/mL; MIC (Enterococcus faecalis): 16 µg/mL (≈ 33.1 µM); MIC (Escherichia coli [22]): > 32 µg/mL
COc1cccc(C(=O)NC(c2ccccc2OC)c2cc(Cl)c3cccnc3c2O)c1 (stereo unspecified)	2.2	10	> 32	> 32	1.9	14	
Cc1ccc(C(NC(=O)c2ccccc2)c2ccc3cccnc3c2O)cc1 (stereo unspecified)	2.41	33	32 (≈ 86.9 µM)	32 (≈ 86.9 µM)	0.87	20	Ratio (Escherichia coli [23]): 0.02
COc1cccc(C(=O)NC(/C=C/c2ccccc2)c2cc(Cl)c3cccnc3c2O)c1 (stereo unspecified)	1.81	3.3	> 32	> 32	1.25	10	
N[C@@H]1CONC1=O [CYCLOSERINE]			64 (≈ 627 µM)	32 (≈ 313 µM)			Activity (Escherichia coli [7]): >5; MIC (Enterococcus faecium): 64 µg/mL (≈ 627 µM); MIC (Staphylococcus aureus [8]): 64 µg/mL (≈ 627 µM); MIC (Escherichia coli [9]): 32 µg/mL (≈ 313 µM); Activity (Escherichia coli [10]): 0.5; MIC (Escherichia coli [11]): 64 µg/mL; Activity (Escherichia coli [12]): Active; MIC (Pseudomonas aeruginosa): > 128 µg/mL; MIC (Staphylococcus aureus [13]): 32 µg/mL (≈ 313 µM); MIC (Escherichia coli [14]): 32 µg/mL (≈ 313 µM); MIC (Staphylococcus aureus [16]): 32 µg/mL (≈ 313 µM); MIC (Escherichia coli [17]): 64 µg/mL; Activity (Escherichia coli [18]): Active; MIC (Escherichia coli [19]): 64 µg/mL (≈ 627 µM); MIC (Escherichia coli [21]): 32 µg/mL; MIC (Enterococcus faecalis): 128 µg/mL (≈ 1250 µM); Ratio (Escherichia coli [23]): 30.3; MIC (Escherichia coli [22]): 16 µg/mL (≈ 157 µM)
O=C(NC(c1ccc2c(c1)OCO2)c1ccc2cccnc2c1O)c1ccccc1 (stereo unspecified)	1.74	50	32 (≈ 80.3 µM)	32 (≈ 80.3 µM)	0.44	12	Ratio (Escherichia coli [24]): 4
COc1ccc(C(NC(=O)c2cccc(OC)c2)c2cc(Cl)c3cccnc3c2O)cc1 (stereo unspecified)	1.82	2.5	> 32	> 32	0.33	11	
CC(C)C[C@@H]1NC(=O)[C@@H](Cc2ccccc2)NC(=O)[C@H](CCN)NC(=O)[C@@H](NC(=O)[C@H](CCN)NC(=O)[C@@H](N)[C@@H](C)O)CCNC(=O)[C@H]([C@@H](C)O)NC(=O)[C@H](CCN)NC(=O)[C@H](CCN)NC1=O [POLYMYXIN B NONAPEPTIDE] (H-T[Dab][Dab][Dab][dF]L[Dab][Dab]T; lactam 3-C)			6.2 (≈ 6.44 µM)	50 (≈ 51.9 µM)			MIC (Escherichia coli [19]): 25 µg/mL (≈ 26 µM)
COc1ccc(C(NC(=O)c2ccccc2)c2ccc3cccnc3c2O)cc1OC (stereo unspecified)	2.86	100	8 (≈ 19.3 µM)	32 (≈ 77.2 µM)	16	14	Ratio (Escherichia coli [24]): 4; Ratio (Escherichia coli [23]): 0.04
